Experimental data as given in ChEMBL document CHEMBL1154842, “Synthesis, radiolabeling, and biological evaluation of (R)- and (S)-2-amino-3-[(18)F]fluoro-2-methylpropanoic acid (FAMP) and (R)- and (S)-3-[(18)F]fluoro-2-methyl-2-N-(methylamino)propanoic acid (NMeFAMP) as potential PET radioligands for imaging brain tumors” (J Med Chem, 2010).

Key:
Brain [1] = assay: Biodistribution in brain of Fischer 344 rat bearing rat 9L cells at 20 uCi, iv after 15 mins; format: ADME, organism-based; conditions: in vivo, 0.25 h
Outline: (§1)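 Male Fischer 344 rats (200–250 g) carrying intracranial 9L gliosarcoma (5×10^4 cells implanted stereotactically, 10–12 days growth), under ketamine:xylazine anaesthesia. About 20 μCi tracer in 0.5 mL sterile saline given via tail-vein catheter. Groups of 4–5 were killed by intracardiac KCl at 15 (NMeFAMP only), 30, 60 or 120 min. Tissues were weighed and gamma-counted, decay-corrected, and reported as %ID/g, mean ± SD.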

Brain [2] = assay: Biodistribution in brain of Fischer 344 rat bearing rat 9L cells at 20 uCi, iv after 30 mins; format: ADME, organism-based; conditions: in vivo, 0.5 h; outline: as §1
[3] = Biodistribution in tumor of Fischer 344 rat bearing rat 9L cells at 20 uCi, iv after 30 mins; format: ADME, organism-based, Neoplasm; conditions: in vivo, 0.5 h; outline: as §1
[4] = Ratio of drug level from tumor to brain of Fischer 344 rat bearing rat 9L cells at 20 uCi, iv after 120 mins; format: ADME, organism-based; conditions: in vivo, 2 h
Blood [5] = assay: Biodistribution in blood of Fischer 344 rat bearing rat 9L cells at 20 uCi, iv after 30 mins; format: ADME, organism-based; conditions: in vivo, 0.5 h; outline: as §1
Blood [6] = assay: Biodistribution in blood of Fischer 344 rat bearing rat 9L cells at 20 uCi, iv after 60 mins; format: ADME, organism-based; conditions: in vivo, 1 h; outline: as §1
Blood [7] = assay: Biodistribution in blood of Fischer 344 rat bearing rat 9L cells at 20 uCi, iv after 120 mins; format: ADME, organism-based; conditions: in vivo, 2 h; outline: as §1
Heart [8] = assay: Biodistribution in heart of Fischer 344 rat bearing rat 9L cells at 20 uCi, iv after 30 mins; format: ADME, organism-based; conditions: in vivo, 0.5 h; outline: as §1
Heart [9] = assay: Biodistribution in heart of Fischer 344 rat bearing rat 9L cells at 20 uCi, iv after 60 mins; format: ADME, organism-based; conditions: in vivo, 1 h; outline: as §1
Heart [10] = assay: Biodistribution in heart of Fischer 344 rat bearing rat 9L cells at 20 uCi, iv after 120 mins; format: ADME, organism-based; conditions: in vivo, 2 h; outline: as §1
Lung [11] = assay: Biodistribution in lung of Fischer 344 rat bearing rat 9L cells at 20 uCi, iv after 30 mins; format: ADME, organism-based; conditions: in vivo, 0.5 h; outline: as §1
Lung [12] = assay: Biodistribution in lung of Fischer 344 rat bearing rat 9L cells at 20 uCi, iv after 60 mins; format: ADME, organism-based; conditions: in vivo, 1 h; outline: as §1
Lung [13] = assay: Biodistribution in lung of Fischer 344 rat bearing rat 9L cells at 20 uCi, iv after 120 mins; format: ADME, organism-based; conditions: in vivo, 2 h; outline: as §1
Liver [14] = assay: Biodistribution in liver of Fischer 344 rat bearing rat 9L cells at 20 uCi, iv after 30 mins; format: ADME, organism-based; conditions: in vivo, 0.5 h; outline: as §1
Liver [15] = assay: Biodistribution in liver of Fischer 344 rat bearing rat 9L cells at 20 uCi, iv after 60 mins; format: ADME, organism-based; conditions: in vivo, 1 h; outline: as §1
Liver [16] = assay: Biodistribution in liver of Fischer 344 rat bearing rat 9L cells at 20 uCi, iv after 120 mins; format: ADME, organism-based; conditions: in vivo, 2 h; outline: as §1
Pancreas [17] = assay: Biodistribution in pancreas of Fischer 344 rat bearing rat 9L cells at 20 uCi, iv after 30 mins; format: ADME, organism-based; conditions: in vivo, 0.5 h; outline: as §1
Pancreas [18] = assay: Biodistribution in pancreas of Fischer 344 rat bearing rat 9L cells at 20 uCi, iv after 60 mins; format: ADME, organism-based; conditions: in vivo, 1 h; outline: as §1
Pancreas [19] = assay: Biodistribution in pancreas of Fischer 344 rat bearing rat 9L cells at 20 uCi, iv after 120 mins; format: ADME, organism-based; conditions: in vivo, 2 h; outline: as §1
Spleen [20] = assay: Biodistribution in spleen of Fischer 344 rat bearing rat 9L cells at 20 uCi, iv after 30 mins; format: ADME, organism-based; conditions: in vivo, 0.5 h; outline: as §1
Spleen [21] = assay: Biodistribution in spleen of Fischer 344 rat bearing rat 9L cells at 20 uCi, iv after 60 mins; format: ADME, organism-based; conditions: in vivo, 1 h; outline: as §1
Spleen [22] = assay: Biodistribution in spleen of Fischer 344 rat bearing rat 9L cells at 20 uCi, iv after 120 mins; format: ADME, organism-based; conditions: in vivo, 2 h; outline: as §1
Kidney [23] = assay: Biodistribution in kidney of Fischer 344 rat bearing rat 9L cells at 20 uCi, iv after 30 mins; format: ADME, organism-based; conditions: in vivo, 0.5 h; outline: as §1
Kidney [24] = assay: Biodistribution in kidney of Fischer 344 rat bearing rat 9L cells at 20 uCi, iv after 60 mins; format: ADME, organism-based; conditions: in vivo, 1 h; outline: as §1
Kidney [25] = assay: Biodistribution in kidney of Fischer 344 rat bearing rat 9L cells at 20 uCi, iv after 120 mins; format: ADME, organism-based; conditions: in vivo, 2 h; outline: as §1
Muscle tissue [26] = assay: Biodistribution in muscle of Fischer 344 rat bearing rat 9L cells at 20 uCi, iv after 30 mins; format: ADME, organism-based; conditions: in vivo, 0.5 h; outline: as §1
Muscle tissue [27] = assay: Biodistribution in muscle of Fischer 344 rat bearing rat 9L cells at 20 uCi, iv after 60 mins; format: ADME, organism-based; conditions: in vivo, 1 h; outline: as §1
Muscle tissue [28] = assay: Biodistribution in muscle of Fischer 344 rat bearing rat 9L cells at 20 uCi, iv after 120 mins; format: ADME, organism-based; conditions: in vivo, 2 h; outline: as §1
Bone [29] = assay: Biodistribution in bone of Fischer 344 rat bearing rat 9L cells at 20 uCi, iv after 30 mins; format: ADME, organism-based, Bone element; conditions: in vivo, 0.5 h; outline: as §1
Bone [30] = assay: Biodistribution in bone of Fischer 344 rat bearing rat 9L cells at 20 uCi, iv after 60 mins; format: ADME, organism-based, Bone element; conditions: in vivo, 1 h; outline: as §1
Bone [31] = assay: Biodistribution in bone of Fischer 344 rat bearing rat 9L cells at 20 uCi, iv after 120 mins; format: ADME, organism-based, Bone element; conditions: in vivo, 2 h; outline: as §1
[32] = Biodistribution in testis of Fischer 344 rat bearing rat 9L cells at 20 uCi, iv after 30 mins; format: ADME, organism-based; conditions: in vivo, 0.5 h; outline: as §1
[33] = Biodistribution in testis of Fischer 344 rat bearing rat 9L cells at 20 uCi, iv after 60 mins; format: ADME, organism-based; conditions: in vivo, 1 h; outline: as §1
[34] = Biodistribution in testis of Fischer 344 rat bearing rat 9L cells at 20 uCi, iv after 120 mins; format: ADME, organism-based; conditions: in vivo, 2 h; outline: as §1
Blood [35] = assay: Biodistribution in blood of Fischer 344 rat bearing rat 9L cells at 20 uCi, iv after 15 mins; format: ADME, organism-based; conditions: in vivo, 0.25 h; outline: as §1
Heart [36] = assay: Biodistribution in heart of Fischer 344 rat bearing rat 9L cells at 20 uCi, iv after 15 mins; format: ADME, organism-based; conditions: in vivo, 0.25 h; outline: as §1
Lung [37] = assay: Biodistribution in lung of Fischer 344 rat bearing rat 9L cells at 20 uCi, iv after 15 mins; format: ADME, organism-based; conditions: in vivo, 0.25 h; outline: as §1
Liver [38] = assay: Biodistribution in liver of Fischer 344 rat bearing rat 9L cells at 20 uCi, iv after 15 mins; format: ADME, organism-based; conditions: in vivo, 0.25 h; outline: as §1
Pancreas [39] = assay: Biodistribution in pancreas of Fischer 344 rat bearing rat 9L cells at 20 uCi, iv after 15 mins; format: ADME, organism-based; conditions: in vivo, 0.25 h; outline: as §1
Spleen [40] = assay: Biodistribution in spleen of Fischer 344 rat bearing rat 9L cells at 20 uCi, iv after 15 mins; format: ADME, organism-based; conditions: in vivo, 0.25 h; outline: as §1
Kidney [41] = assay: Biodistribution in kidney of Fischer 344 rat bearing rat 9L cells at 20 uCi, iv after 15 mins; format: ADME, organism-based; conditions: in vivo, 0.25 h; outline: as §1
Muscle tissue [42] = assay: Biodistribution in muscle of Fischer 344 rat bearing rat 9L cells at 20 uCi, iv after 15 mins; format: ADME, organism-based; conditions: in vivo, 0.25 h; outline: as §1
Bone [43] = assay: Biodistribution in bone of Fischer 344 rat bearing rat 9L cells at 20 uCi, iv after 15 mins; format: ADME, organism-based, Bone element; conditions: in vivo, 0.25 h; outline: as §1
[44] = Biodistribution in testis of Fischer 344 rat bearing rat 9L cells at 20 uCi, iv after 15 mins; format: ADME, organism-based; conditions: in vivo, 0.25 h; outline: as §1
[45] = rat, in vivo, iv, 1 h
[46] = rat, in vivo, iv, 1 h; remark: listed apart in the source
Brain [47] = assay: Biodistribution in brain of Fischer 344 rat bearing rat 9L cells at 20 uCi, iv after 15 mins; conditions: in vivo
[48] = Ratio of drug level from tumor to brain of Fischer 344 rat bearing rat 9L cells at 20 uCi, iv after 60 mins; conditions: in vivo, 1 h

Molecule CN[C@](C)(C[18F])C(=O)O.Cl has a Drug uptake (Brain [1]) of 0.06 % ID/g, a Drug uptake (Brain [2]) of 0.06 % ID/g and a Ratio [3] of 30.2. For the same molecule, the Ratio [4] was 35.4, the Drug uptake (Blood [5]) was 0.31 % ID/g and the Drug uptake (Blood [6]) was 0.24 % ID/g. It also gave a Drug uptake (Blood [7]) of 0.14 % ID/g, a Drug uptake (Heart [8]) of 0.3 % ID/g and a Drug uptake (Heart [9]) of 0.31 % ID/g. For the same molecule, the Drug uptake (Heart [10]) was 0.21 % ID/g, the Drug uptake (Lung [11]) was 0.87 % ID/g and the Drug uptake (Lung [12]) was 0.5 % ID/g. It also gave a Drug uptake (Lung [13]) of 0.42 % ID/g, a Drug uptake (Liver [14]) of 0.71 % ID/g and a Drug uptake (Liver [15]) of 0.88 % ID/g. The Drug uptake (Liver [16]) was 0.6 % ID/g, the Drug uptake (Pancreas [17]) was 3.4 % ID/g and the Drug uptake (Pancreas [18]) was 4.34 % ID/g. It also gave a Drug uptake (Pancreas [19]) of 3.78 % ID/g, a Drug uptake (Spleen [20]) of 0.51 % ID/g and a Drug uptake (Spleen [21]) of 0.53 % ID/g. For the same molecule, the Drug uptake (Spleen [22]) was 0.49 % ID/g, the Drug uptake (Kidney [23]) was 9.48 % ID/g and the Drug uptake (Kidney [24]) was 5.18 % ID/g. The Drug uptake (Kidney [25]) was 2.22 % ID/g, the Drug uptake (Muscle tissue [26]) was 0.26 % ID/g and the Drug uptake (Muscle tissue [27]) was 0.24 % ID/g. The Drug uptake (Muscle tissue [28]) was 0.22 % ID/g, the Drug uptake (Bone [29]) was 0.32 % ID/g and the Drug uptake (Bone [30]) was 0.37 % ID/g. For the same molecule, the Drug uptake (Bone [31]) was 0.25 % ID/g, the Drug uptake [32] was 0.13 % ID/g and the Drug uptake [33] was 0.13 % ID/g. The Drug uptake [34] was 0.08 % ID/g, the Drug uptake (Blood [35]) was 0.54 % ID/g and the Drug uptake (Heart [36]) was 0.32 % ID/g. It also gave a Drug uptake (Lung [37]) of 0.86 % ID/g, a Drug uptake (Liver [38]) of 0.83 % ID/g and a Drug uptake (Pancreas [39]) of 3.52 % ID/g. For the same molecule, the Drug uptake (Spleen [40]) was 0.57 % ID/g, the Drug uptake (Kidney [41]) was 11.58 % ID/g and the Drug uptake (Muscle tissue [42]) was 0.25 % ID/g. It also gave a Drug uptake (Bone [43]) of 0.46 % ID/g, a Drug uptake [44] of 0.19 % ID/g and a Drug uptake [45] of 0.05 % ID/g. The Drug uptake [46] was 1.46 % ID/g, the Ratio (Brain [47]) was 20.4 and the Ratio [48] was 28.7.
